In brackets after ≈: the same amount, converted by molar mass.
What was measured:
[1] = tested on: Staphylococcus aureus; test: Antibacterial activity against Staphylococcus aureus ATCC 6538 after 24 hrs by micro dilution method; type: functional; conditions: ATCC 6538, 24 h
Method in brief: (§1)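 Microdilution MIC in 96-well plates. Bacterial suspensions adjusted in sterile saline to 1.0 × 10^5 CFU/ml, giving 1.0 × 10^4 cfu per well in LB broth. Compounds tested at up to 1 mg/ml. Plates incubated 24 h. MIC taken as the lowest concentration with no visible growth under a binocular microscope. OD at 655 nm was also read against a blank and the positive control. Streptomycin and ampicillin were the positive controls.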

[2] = tested on: Bacillus cereus; test: Antibacterial activity against Bacillus cereus clinical isolate after 24 hrs by micro dilution method; type: functional; method in brief: as §1
[3] = tested on: Micrococcus flavus; test: Antibacterial activity against Micrococcus flavus ATCC 10240 after 24 hrs by micro dilution method; type: functional; conditions: ATCC 10240, 24 h; method in brief: as §1
[4] = tested on: Listeria monocytogenes; test: Antibacterial activity against Listeria monocytogenes NCTC 7973 after 24 hrs by micro dilution method; type: functional; conditions: NCTC 7973, 24 h; method in brief: as §1
[5] = tested on: Pseudomonas aeruginosa; test: Antibacterial activity against Pseudomonas aeruginosa ATCC 27853 after 24 hrs by micro dilution method; type: functional; conditions: ATCC 27853, 24 h; method in brief: as §1
[6] = tested on: Enterobacter cloacae; test: Antibacterial activity against Enterobacter cloacae human isolate after 24 hrs by micro dilution method; type: functional; method in brief: as §1
[7] = tested on: Salmonella typhimurium; test: Antibacterial activity against Salmonella Typhimurium ATCC 13311 after 24 hrs by micro dilution method; type: functional, Salmonella enterica subsp. enterica serovar Typhimurium; conditions: Salmonella enterica, ATCC 13311, 24 h; method in brief: as §1
[8] = tested on: Escherichia coli; test: Antibacterial activity against Escherichia coli ATCC 35210 after 24 hrs by micro dilution method; type: functional; conditions: ATCC 35210, 24 h; method in brief: as §1
[9] = tested on: Staphylococcus aureus; test: Antibacterial activity against Staphylococcus aureus ATCC 6538 treated for 24 hrs followed by sub-cultivated for 72 hrs by micro dilution method; type: functional
Method in brief: (§2)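 2 µl from each well was serially subcultured into 100 µl fresh broth per well and incubated a further 72 h. MBC is the lowest concentration with no visible growth, taken as 99.5% killing of the original inoculum. Streptomycin and ampicillin were the positive controls.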

[10] = tested on: Bacillus cereus; test: Antibacterial activity against Bacillus cereus clinical isolate treated for 24 hrs followed by sub-cultivated for 72 hrs by micro dilution method; type: functional; method in brief: as §2
[11] = tested on: Micrococcus flavus; test: Antibacterial activity against Micrococcus flavus ATCC 10240 treated for 24 hrs followed by sub-cultivated for 72 hrs by micro dilution method; type: functional; method in brief: as §2
[12] = tested on: Listeria monocytogenes; test: Antibacterial activity against Listeria monocytogenes NCTC 7973 treated for 24 hrs followed by sub-cultivated for 72 hrs by micro dilution method; type: functional; method in brief: as §2
[13] = tested on: Pseudomonas aeruginosa; test: Antibacterial activity against Pseudomonas aeruginosa ATCC 27853 treated for 24 hrs followed by sub-cultivated for 72 hrs by micro dilution method; type: functional; method in brief: as §2
[14] = tested on: Enterobacter cloacae; test: Antibacterial activity against Enterobacter cloacae human isolate treated for 24 hrs followed by sub-cultivated for 72 hrs by micro dilution method; type: functional; method in brief: as §2
[15] = tested on: Salmonella typhimurium; test: Antibacterial activity against Salmonella Typhimurium ATCC 13311 treated for 24 hrs followed by sub-cultivated for 72 hrs by micro dilution method; type: functional, Salmonella enterica subsp. enterica serovar Typhimurium; conditions: Salmonella enterica; method in brief: as §2
[16] = tested on: Escherichia coli; test: Antibacterial activity against Escherichia coli ATCC 35210 treated for 24 hrs followed by sub-cultivated for 72 hrs by micro dilution method; type: functional; method in brief: as §2
[17] = tested on: Talaromyces funiculosus; test: Antifungal activity against Penicillium funiculosum ATCC 36839 after 72 hrs by serial dilution method; type: functional; conditions: ATCC 36839, 72 h
Method in brief: (§3)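 Modified microdilution MIC. Spores were washed from malt agar cultures with sterile 0.85% saline containing 0.1% Tween 80 and adjusted to about 1.0 × 10^5 per 100 µl well in malt broth. Compounds were dissolved in DMSO (1 mg/ml). Plates incubated 72 h at 28 °C. MIC is the lowest concentration with no visible growth under a binocular microscope. Bifonazole and ketoconazole were the references.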

[18] = tested on: Penicillium ochrochloron; test: Antifungal activity against Penicillium ochrochloron ATCC 9112 after 72 hrs by serial dilution method; type: functional; conditions: ATCC 9112, 72 h; method in brief: as §3
[19] = tested on: Trichoderma viride; test: Antifungal activity against Trichoderma viride IAM 5061 after 72 hrs by serial dilution method; type: functional; conditions: IAM 5061, 72 h; method in brief: as §3
[20] = tested on: Aspergillus fumigatus; test: Antifungal activity against Aspergillus fumigatus human isolate after 72 hrs by serial dilution method; type: functional; method in brief: as §3
[21] = tested on: Aspergillus niger; test: Antifungal activity against Aspergillus niger ATCC 6275 after 72 hrs by serial dilution method; type: functional; conditions: ATCC 6275, 72 h; method in brief: as §3
[22] = tested on: Aspergillus flavus; test: Antifungal activity against Aspergillus flavus ATCC 9643 after 72 hrs by serial dilution method; type: functional; conditions: ATCC 9643, 72 h; method in brief: as §3
[23] = tested on: Aspergillus versicolor; test: Antifungal activity against Aspergillus versicolor ATCC 11730 after 72 hrs by serial dilution method; type: functional; conditions: ATCC 11730, 72 h; method in brief: as §3
[24] = tested on: Fulvia fulva; test: Antifungal activity against Fulvia fulva after 72 hrs by serial dilution method; type: functional; method in brief: as §3
[25] = tested on: Talaromyces funiculosus; test: Antifungal activity against Penicillium funiculosum ATCC 36839 treated for 72 hrs followed by sub-cultivated for 5 days by serial dilution method; type: functional
Method in brief: (§4)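 MFC obtained after the 72 h, 28 °C malt-broth microdilution (spore inoculum about 1.0 × 10^5 per well, compounds from 1 mg/ml DMSO). 2 µl was serially subcultured into 100 µl broth per well and incubated a further 5 days at 28 °C. MFC is the lowest concentration with no visible growth, taken as 99.5% killing of the original inoculum.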

[26] = tested on: Penicillium ochrochloron; test: Antifungal activity against Penicillium ochrochloron ATCC 9112 treated for 72 hrs followed by sub-cultivated for 5 days by serial dilution method; type: functional; method in brief: as §4
[27] = tested on: Trichoderma viride; test: Antifungal activity against Trichoderma viride IAM 5061 treated for 72 hrs followed by sub-cultivated for 5 days by serial dilution method; type: functional; method in brief: as §4
[28] = tested on: Aspergillus fumigatus; test: Antifungal activity against Aspergillus fumigatus human isolate treated for 72 hrs followed by sub-cultivated for 5 days by serial dilution method; type: functional; method in brief: as §4
[29] = tested on: Aspergillus niger; test: Antifungal activity against Aspergillus niger ATCC 6275 treated for 72 hrs followed by sub-cultivated for 5 days by serial dilution method; type: functional; method in brief: as §4
[30] = tested on: Aspergillus flavus; test: Antifungal activity against Aspergillus flavus ATCC 9643 treated for 72 hrs followed by sub-cultivated for 5 days by serial dilution method; type: functional; method in brief: as §4
[31] = tested on: Aspergillus versicolor; test: Antifungal activity against Aspergillus versicolor ATCC 11730 treated for 72 hrs followed by sub-cultivated for 5 days by serial dilution method; type: functional; method in brief: as §4
[32] = tested on: Fulvia fulva; test: Antifungal activity against Fulvia fulva treated for 72 hrs followed by sub-cultivated for 5 days by serial dilution method; type: functional; method in brief: as §4

Compound | MIC [1] [µM] | MIC [2] [µM] | MIC [3] [µM] | MIC [4] [µM] | MIC [5] [µM] | MIC [6] [µM] | MIC [7] [µM] | MIC [8] [µM] | MBC [9] [µM] | MBC [10] [µM] | MBC [11] [µM] | MBC [12] [µM] | MBC [13] [µM] | MBC [14] [µM] | MBC [15] [µM] | MBC [16] [µM] | MIC [17] [µM] | MIC [18] [µM] | MIC [19] [µM] | MIC [20] [µM] | further results
CCn1c(Cc2cc(OC)c(OC)cc2S(=O)(=O)N(C)C)n[nH]c1=O | 270 (≈ 100 µg/mL) | 270 (≈ 100 µg/mL) | 400 (≈ 148 µg/mL) | 400 (≈ 148 µg/mL) | 400 (≈ 148 µg/mL) | 540 (≈ 200 µg/mL) | 400 (≈ 148 µg/mL) | 270 (≈ 100 µg/mL) | 540 (≈ 200 µg/mL) | 810 (≈ 300 µg/mL) | 400 (≈ 148 µg/mL) | 540 (≈ 200 µg/mL) | 540 (≈ 200 µg/mL) | 540 (≈ 200 µg/mL) | 540 (≈ 200 µg/mL) | 270 (≈ 100 µg/mL) | 140 (≈ 51.9 µg/mL) | 140 (≈ 51.9 µg/mL) | 140 (≈ 51.9 µg/mL) | 140 (≈ 51.9 µg/mL) | MIC [21]: 270 µM (≈ 100 µg/mL); MIC [22]: 270 µM (≈ 100 µg/mL); MIC [23]: 140 µM (≈ 51.9 µg/mL); MIC [24]: 270 µM (≈ 100 µg/mL); MFC [25]: 270 µM (≈ 100 µg/mL); MFC [26]: 270 µM (≈ 100 µg/mL); MFC [27]: 270 µM (≈ 100 µg/mL); MFC [28]: 270 µM (≈ 100 µg/mL); MFC [29]: 450 µM (≈ 167 µg/mL); MFC [30]: 450 µM (≈ 167 µg/mL); MFC [31]: 450 µM (≈ 167 µg/mL); MFC [32]: 270 µM (≈ 100 µg/mL)
CCCn1c(Cc2cc(OC)c(OC)cc2S(=O)(=O)N(C)C)n[nH]c1=O | 260 (≈ 100 µg/mL) | 260 (≈ 100 µg/mL) | 650 (≈ 250 µg/mL) | 650 (≈ 250 µg/mL) | 650 (≈ 250 µg/mL) | 650 (≈ 250 µg/mL) | 650 (≈ 250 µg/mL) | 650 (≈ 250 µg/mL) | 390 (≈ 150 µg/mL) | 650 (≈ 250 µg/mL) | 650 (≈ 250 µg/mL) | 780 (≈ 300 µg/mL) | 780 (≈ 300 µg/mL) | 780 (≈ 300 µg/mL) | 650 (≈ 250 µg/mL) | 650 (≈ 250 µg/mL) | 130 (≈ 50 µg/mL) | 130 (≈ 50 µg/mL) | 70 (≈ 26.9 µg/mL) | 130 (≈ 50 µg/mL) | MIC [21]: 130 µM (≈ 50 µg/mL); MIC [22]: 130 µM (≈ 50 µg/mL); MIC [23]: 130 µM (≈ 50 µg/mL); MIC [24]: 260 µM (≈ 100 µg/mL); MFC [25]: 260 µM (≈ 100 µg/mL); MFC [26]: 390 µM (≈ 150 µg/mL); MFC [27]: 130 µM (≈ 50 µg/mL); MFC [28]: 260 µM (≈ 100 µg/mL); MFC [29]: 260 µM (≈ 100 µg/mL); MFC [30]: 260 µM (≈ 100 µg/mL); MFC [31]: 390 µM (≈ 150 µg/mL); MFC [32]: 260 µM (≈ 100 µg/mL)
COc1cc(Cc2n[nH]c(=O)n2C(C)C)c(S(=O)(=O)N(C)C)cc1OC | 390 (≈ 150 µg/mL) | 260 (≈ 100 µg/mL) | 390 (≈ 150 µg/mL) | 390 (≈ 150 µg/mL) | 390 (≈ 150 µg/mL) | 390 (≈ 150 µg/mL) | 390 (≈ 150 µg/mL) | 390 (≈ 150 µg/mL) | 390 (≈ 150 µg/mL) | 780 (≈ 300 µg/mL) | 390 (≈ 150 µg/mL) | 390 (≈ 150 µg/mL) | 390 (≈ 150 µg/mL) | 390 (≈ 150 µg/mL) | 390 (≈ 150 µg/mL) | 390 (≈ 150 µg/mL) | 260 (≈ 100 µg/mL) | 130 (≈ 50 µg/mL) | 30 (≈ 11.5 µg/mL) | 30 (≈ 11.5 µg/mL) | MIC [21]: 260 µM (≈ 100 µg/mL); MIC [22]: 260 µM (≈ 100 µg/mL); MIC [23]: 130 µM (≈ 50 µg/mL); MIC [24]: 260 µM (≈ 100 µg/mL); MFC [25]: 260 µM (≈ 100 µg/mL); MFC [26]: 390 µM (≈ 150 µg/mL); MFC [27]: 70 µM (≈ 26.9 µg/mL); MFC [28]: 130 µM (≈ 50 µg/mL); MFC [29]: 390 µM (≈ 150 µg/mL); MFC [30]: 390 µM (≈ 150 µg/mL); MFC [31]: 390 µM (≈ 150 µg/mL); MFC [32]: 260 µM (≈ 100 µg/mL)

From ChEMBL document CHEMBL1944580, “Synthesis of novel sulfonamide-1,2,4-triazoles, 1,3,4-thiadiazoles and 1,3,4-oxadiazoles, as potential antibacterial and antifungal agents. Biological evaluation and conformational analysis studies” (2012)
